Results taken from the EternaBench riboswitch data.

Tested on: MS2 coat protein
Test: apparent Kd, MS2 coat protein; higher = weaker binding; RNA-MaP array; FMN 200 µM where present
In short: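 Binding was read on Illumina sequencing-chip clusters where stalled E. coli RNA polymerase had transcribed each design. A titration of SNAP-549-labelled MS2 coat protein began at 0.7 or 1.5 nM and doubled to 3 µM, once without ligand and once with constant ligand, in 100 mM Tris-HCl pH 7.5, 80 mM KCl, 4 mM MgCl2, BSA, DTT, yeast tRNA and Tween-20. The apparent Kd is the median of filtered per-cluster binding-curve fits, based on green signal normalised to red-channel RNA signal and control-cluster median Fmax.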

[1] = designed as: ON switch for flavin mononucleotide, no ligand
[2] = ligand present: flavin mononucleotide, designed as: ON switch for flavin mononucleotide
[3] = designed as: OFF switch for flavin mononucleotide, no ligand
[4] = ligand present: flavin mononucleotide, designed as: OFF switch for flavin mononucleotide

| Sequence | apparent Kd [1] [nM] | apparent Kd [2] [nM] | apparent Kd [3] [nM] | apparent Kd [4] [nM] |
| --- | --- | --- | --- | --- |
| UGGAUCAUCGGAGGAUAUCAUGUGUAAACAUGAGGAUCACCCAUGUCGUACGAGAGUACGGAGAUUGAGAAGGCCGAUGAUCCU | 85.4 | 16.4 | – | – |
| UGUUCGUCAGGAUAUUCUACUUAUUACAUGAGGAUCACCCAUGUGUAUGUACAAGGGUGUGAAGAAGGGACUUUUU | – | – | 719 | 260 |
| ACAGAGGCUGACAUGAGGAUCACCCAUGUUAGAUUGUUAUGUCAGGAUAUUAUCUGGCAACCAGAUGAGAAGGGACCCUCUGUU | 21.5 | 7.68 | – | – |
| AUACAUCUUCGAGGAUAUCGGUGAUAAAUUUUACGAGAAGGCGAUGAAAGAUAUAAUCUUAUAUACAUGAGGAUCACCCAUGUU | 26 | 24.1 | – | – |
| GUCGUACAAGGAUAUACGGUGAGCUGUGAGUUAUCUGGGACACAUGAGGAUCACCCAUGUAGAAGGUGUCGACA | – | – | 310 | 470 |
| AAUUACAUGUAGAAGGUACUAACAUAAGUGUUGUAAGGAUAUACCAAUUUAUUAGUUUUAAAGAUACAUGAGGAUCACCCAUGU | 12.5 | 8.22 | – | – |
| CGGCAAUGACGAGGAUAUAGACAUGAGGAUCACCCAUGUAACAGUAUUACAGGGCGUCUUCUCAGCUAGAAGGCGUUCUAUGCC | – | – | 37.3 | 88.4 |
| GGAAGGUGAGGAUAUACAAUGACGGAAACGUCAGGUGAGAGACAUGAGGAUCACCCAUGUAGAAGGCACGGAGA | – | – | 73.7 | 730 |
| AUGAUUAUAUUAUACAUGAGGAUCACCCAUGUUAUAAGUCAUGAGGAUAUGGUAUUGUAGUUUUUCCAGAAGGCAUUUAACUUA | 7.91 | 5.47 | – | – |
| AGAAACUACGAGAAGGACAUAUGACCAAGACUAAACAUGAGGAUCACCCAUGUAGGAUAUCGUAGUUUCAGGAUCGUGAGAUCA | – | – | 5.81 | 12.2 |
| UUAAUCUAUACAGGAUAUCCAUACGCUGCAUACGGAGAAGGGUAACAAUCAUGAGGACAUGAGGAUCACCCAUGUUGUGACCAU | 198 | 97.1 | – | – |
| GGUCUGAUAUGAGGAUAUGCUCAGGAUAACUGAGCAGAAGGCAUGUGAAAACAUGAGGAUCACCCAUGUGAUCAAUACAGACCA | 141 | 23.9 | – | – |
| GACUUGGCUACAUGAGGAUCACCCAUGUUUGACUGGAUCGAUUAGGAUAUAGUGAUAUGCAACAAUUAGAAGGGAUGUUUACGG | 52.9 | 42.2 | – | – |
| UUAGAAUUGCAAGGAUAUCUUAUUUAGAUAGUAAGAGAAGGUGCUUUAUAGUUACAUGAGGAUCACCCAUGUAUUUCUUUUUAU | 23.1 | 19.7 | – | – |
| AAAUAACAUGAGGAUCACCCAUGUGCUGGAUAUGCAGGAUAUGGGCGGCGGGAGCGCGGCCCAGAAGGGCAGCUCC | 100 | 113 | – | – |
| AACAAACAUGAGGAUCACCCAUGUCAGGAUAUGGCGGCUAGUGUGCCACCGUACACUACCAGAAGGGACUGGGU | – | – | 212 | 151 |
| AUCGUUCGAGAGAAGGGAACAUGAGGAUCACCCAUGUUACCUCACCUGGUGACGGAACUCCAAGUUCAGGAUAUCUCGAGCAAU | – | – | 5.38 | 8.25 |
| AUACAUGAGGAUCACCCAUGUAAUUAAUUAACUAGUAAGAUCUAGGAUAUCAGCUCGAAUAGAGCUGAGAAGGAGAUCACAUGU | 34 | 15.4 | – | – |
| UUAAUUAAUUAAUUAUACAUGAGGAUCACCCAUGUAAGUGAUCAGGAUAUCAGCUCGAAUAGAGCUGAGAAGGGAUACAUGAAU | 144 | 118 | – | – |
| AUACCACGAGGAUAUCGUCUAUUUCACAUGAGGAUCACCCAUGUUAUCCUUGUUUCGUUUCGAGAAGGCGUGUUUU | – | – | 47.5 | 110 |
| GCGUUAGUAUCACAUGUAUUACAUGAGGAUCACCCAUGUUACUAGGAUAUGUAUUAGAAUUAUCAACAGAAGGAGUAAUAACGC | – | – | 12.6 | 20.3 |
| GAGAAGAAGUUAGGAUAUUGGAUAGGGACGGAAUAAGAAGGAGCAAGACAUGAGGAUCACCCAUGUGUAGAAGAAGAGAUCCUC | – | – | 520 | 384 |
| GUAUAUAGUGUGAGGAUAUGCUGGUCCUUGGAUCAGCAGAAGGCACAUGAGGAUCACCCAUGUAGUUUAUUUUG | – | – | 18.4 | 65.7 |
| CCGGCUUACUAGGAUAUAGGAGUCGAUAGACACCUAGAAGGAGUAACAUGAGGAUCACCCAUGUGUCCUACCGG | – | – | 22.1 | 86 |
| AAACUGCAGAAGAUAAUAAUGAAUACAUGAGGAUCACCCAUGUAGGAUAUCGUCAGGAAUACUGACGAGAAGGACAUACUGCAG | – | – | 14.3 | 15.6 |
| AUCCAGGUAACAUGAGGAUCACCCAUGUUCCUUCGCUCUGGCAAGGAUAUGAAGGGAUUGUCCCAUCAGAAGGUGCAUGGGUGC | 23 | 19.9 | – | – |
| ACAAAUGGAGGAUAUACAUGAGGAUCACCCAUGUAUAUCCUACAUAUGUGAUUUUUAUGUAGAAGGCCAUUUGA | – | – | 12.8 | 13.4 |
| ACAUGAGGAUCACCCAUGUUCGUUGAAGAAGGUACCAUUUACUUUAGUAGUAUUAAUUUAUUUGGUAAGGAUAUUCUCAUAAUU | 15.9 | 7.75 | – | – |

| Sequence | apparent Kd [1] [nM] | apparent Kd [2] [nM] | apparent Kd [3] [nM] | apparent Kd [4] [nM] |
| --- | --- | --- | --- | --- |
| AGUCGGAGCAGAGGAUAUUACAUGAGGAUCACCCAUGUAAUAAGAUCAAGCUGGAAACAGCAAUGUAAGAAGGCUGCUCCGACA | – | – | 16.3 | 45.6 |
| GAUAAACAUGAGGAUCACCCAUGUCAGGAUAUGCGCUAGCUAGCUAGCUAGCUAGCUAGCAGAAGGGACACUAC | – | – | 19.5 | 35 |
| GGGCAAUUAGGAUAUACAUGAGGAUCACCCAUGUGGAAGCCCGGACAGGUAAUCCACUGUAGAAGGGAUUGCCA | – | – | 12 | 13.3 |
| UGAUAACAUGUAGGAUAUGCAGCAUUGACCACUGCAGAAGGACAUGAGGAUCACCCAUGUACCGAUACUAUGGGAUCACGCAAU | – | – | 24.3 | 87.4 |
| GAGUGACAUGAGGAUCACCCAUGUGAGGAUAUCGGACGGACCUAGUUAGCUUCCGCCGCGAGAAGGCACAUCGG | – | – | 121 | 45.8 |
| UUCCAACGAGGAUAUCGAUGGUGGAACAUGAGGAUCACCCAUGUAUGAGAUAUUGUAGUUCGAGAAGGCGUUCAGU | – | – | 36.9 | 32.2 |
| GUAUUAUAGAUCCAUUUAUUCAACAUGAGGAUCACCCAUGUGCAGGAUAUCGUGUGUUUUAUAUUCGAGAAGGGCAAAUUCAUU | – | – | 28.9 | 81.8 |
| AUUAUUGGCUAAGGAUAUGGAUACAUGAGGAUCACCCAUGUAUAAUUUGUGAUCAUAUAAAUGAUCCAGAAGGUAGCUGUUUAU | – | – | 81.6 | 220 |
| UGUAUACAUGAGGAUCACCCAUGUCAACGUAGUCGAGGAUAUGGGCAGCCGUGAGGCGUACCAGAAGGCGAAGAGG | 86.5 | 19.4 | – | – |
| GUGCUCGUGUGAGGAUAUGCUUCCGUUUCGGCUGCAGAAGGUACUAUUAUACAUGAGGAUCACCCAUGUCGCUUUUCUCCGGUG | 26.6 | 27.5 | – | – |
| AAACAUGUCCGAGGAUAUCUGAGAACAUUUUCAAGAGAAGGCGGACAUGAGGAUCACCCAUGUCUCUCCUCAUCAACUCCAAAU | – | – | 6.37 | 17.3 |
| CAGCAAUGUAAGAAGGCUGCUCCGAUAAGGAGCAGAGGAUAUUACAUGAGGAUCACCCAUGUAUGAACCAAUAGCUGAAAUAAA | – | – | 8.78 | 94.2 |
| AAAAGACAUGAGGAUCACCCAUGUAAAGACAUAGGAGGAUAUGUCUUGAAAAAAGACUUGACAGAAGGCCUUUGUC | 23.8 | 20.8 | – | – |
| UGCGUGUUAGGAUAUGCCAGCGCUACCUAAGGUAGGCUGUGGUAGAAGGAACAUGAGGAUCACCCAUGUAGGAG | – | – | 111 | 483 |
| CUCAAGUGAGGAUAUAUACUUCCAUCAUUUGAGAUAGAAGUAUAGAAGGCACAUGAGGAUCACCCAUGUAUAAC | – | – | 136 | 39.7 |
| CUGACGAUGUAAGGAUAUGCUGAGGAUAACUCAGCAGAAGGUACAUGAGGAUCACCCAUGUAAUAAGAUCAAUAAUAACGUCAG | – | – | 15.3 | 32.1 |
| GUAGUGUAUGUAGGAUAUGUGAAGCAAAGCUUCACAGAAGGACAUGAGGAUCACCCAUGUAUUACAGUCAGCAAUCUGACUGUU | – | – | 39.8 | 137 |
| GGGCUCAUCGAGAAGGCCUCAACAUGAGGAUCACCCAUGUUGUAAUAUGGGAGGAUAUCGAUGAUACAGCUACGUUUCGUACCC | 18 | 6.25 | – | – |
| ACUCGUGGACAGAAGGCGACAUGAGGAUCACCCAUGUUGGCUCGGGUAUGACCAAUCCGCAUGAUCGAGGAUAUGUCUGCGGGC | – | – | 326 | 16.1 |
| CCUCUACAUGAGGAUCACCCAUGUGAGGAUAUCAAAGCCAGAGCGGAUCUCUGGUCCAUGAGAAGGUGCAUGGU | – | – | 20.4 | 89.6 |
| AAAAAGUCAGGAUAUGUCAAAAGUCACAAAAGUGACAAAAGACAGAAGGGACAUGAGGAUCACCCAUGUAAAAA | – | – | 29 | 46.4 |
| GGUGCGUUUGUGAGGAUAUGCUGGUCCUUGGAUCUGCAGAAGGCACAUGAGGAUCACCCAUGUGGUGUCGUACC | – | – | 293 | 36.5 |
| AGACUGAAGCAAGGAUAUUGUAAGGUUAUCGUACAAGAAGGUGCUGUUUAUGUCUCUUAACAUGAGGAUCACCCAUGUUUUGAA | 18.4 | 18.1 | – | – |
| UGAUAGGACAGAGGAUAUACGGCUAGGAGAUACUAGCCACUAUUCCUCACAUGAGGAUCACCCAUGUAGAAGGCUGUCCUAUCU | – | – | 16.4 | 119 |
| GCCAGAGCAGGAUAUUCAAUAAUCCACAUGAGGAUCACCCAUGUCCAGCGAAAGCUGGAGGGAGAAGGGCUCUGGC | – | – | 94.2 | 35.1 |
| GCGUAUAUAUUAUUUAUUUAACUGUCAGAAGGUGAGAAGACGACAUGAGGAUCACCCAUGUUAUUCAAGGAUAUGAUAAUGCGC | 13.5 | 8.94 | – | – |
| AGAACGUCAGGAUAUCGAACAACAAGUAAAUAGAGAAGAAGCGAGAAGGGACAUGAGGAUCACCCAUGUAAGAA | – | – | 57.6 | 45.3 |
